Data as given in ChEMBL document CHEMBL3351227, “Solving the supply of resveratrol tetramers from Papua New Guinean rainforest anisoptera species that inhibit bacterial type III secretion systems” (J Nat Prod, 2014).
Calls of active or inactive are those of the source. No cut-off for these calls is given here.

How the values were obtained:
[1] = Inhibition of YopH in Yersinia pseudotuberculosis YPIII PIB102-Elux using p-nitrophenyl phosphate as substrate measured after 3 hrs 15 mins by phosphatase enzyme assay
Summary of the method: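 Same YopE-reporter culture and incubation, with Ca2+-depleted BHI and compounds at 10–100 μM. Before decanal addition, an aliquot went into pNPP (12.5 mM in 20 mM MES pH 5.0, 0.8 mM DTT). This was incubated 15 min at 37 °C, stopped with NaOH and read at 405 nm. IC50 was interpolated from dose–response curves. Bacteria in BHI with 2.5 mM Ca2+ were the negative control.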

[2] = Inhibition of YopE in Yersinia pseudotuberculosis YPIII PIB102-Elux measured after 3 hrs 15 mins by luminescent reporter-gene assay
Summary of the method: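 Strain was grown on LB agar with 25 μg/mL chloramphenicol for 48 h at 26 °C, then in BHI with chloramphenicol for 12−16 h at 26 °C. It was diluted to OD620 0.2, then 1 in 4 into Ca2+-depleted BHI (5 mM EGTA, 20 mM MgCl2). Compounds were tested at 10–100 μM. Incubation was 1 h at 26 °C, 3 h at 37 °C, then 15 min at 26 °C. Luminescence was read after adding 0.1% decanal, and IC50 was interpolated from dose–response.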

[3] = tested on: Yersinia pseudotuberculosis YPIII; assay: Antimicrobial activity against Yersinia pseudotuberculosis YPIII PIB102-Elux at 364 uM by spectrophotometry; assay type: functional

Oc1ccc([C@@H]2c3c(O)cc(O)cc3[C@@H]3c4c(cc(O)c5c4[C@@H]2[C@H](c2ccc(O)cc2)[C@H]5c2cc(O)cc4c2[C@@H](c2cc(O)cc(O)c2)[C@H](c2ccc(O)cc2)O4)O[C@H]3c2ccc(O)cc2)cc1 [Vaticanol B]
IC50 [1]: 3.3 µM | IC50 [2]: 9.9 µM

OC[C@H]1O[C@@H](Oc2cc3c4c(c2)[C@@H]([C@@H]2c5cc(O)cc6c5[C@@H](c5cc(O)cc(O)c5[C@H]2c2ccc(O)cc2)[C@H](c2ccc(O)cc2)O6)[C@H](c2ccc(O)cc2)c2c(O)cc(O)cc2[C@H]4[C@H](c2ccc(O)cc2)O3)[C@H](O)[C@@H](O)[C@@H]1O [VATALBINOSIDE A]
Activity [3]: inactive | IC50 [1]: 4.5 µM | IC50 [2]: 12.5 µM

CN[C@@H]1[C@H](O[C@H]2[C@H](O[C@H]3[C@H](O)[C@@H](O)[C@H](N=C(N)N)[C@@H](O)[C@@H]3N=C(N)N)O[C@@H](C)[C@]2(O)C=O)O[C@@H](CO)[C@H](O)[C@H]1O [STREPTOMYCIN]
IC50 [1]: 31 µM | IC50 [2]: 38 µM

Oc1ccc([C@@H]2c3c(O)cc(O)cc3[C@@H]3c4c(cc(O)cc4[C@H]2[C@@H]2c4cc(O)cc5c4[C@@H](c4cc(O)cc(O)c4[C@H]2c2ccc(O)cc2)[C@H](c2ccc(O)cc2)O5)O[C@H]3c2ccc(O)cc2)cc1
Activity [3]: inactive | IC50 [1]: 2.9 µM | IC50 [2]: 8.8 µM
